ChEMBL document CHEMBL4311965, “Antimicrobial activity of amphipathic α,α-disubstituted β-amino amide derivatives against ESBL - CARBA producing multi-resistant bacteria; effect of halogenation, lipophilicity and cationic character” (Eur J Med Chem, 2019)
Values after ≈ are worked out from the molar mass of the structure shown.

Key:
Staphylococcus aureus [1] = experiment: Antibacterial activity against Staphylococcus aureus ATCC 9144 cultured in MHB medium assessed as no bacterial growth incubated at 37 degC for 24 hrs by microdilution susceptibility test; assay type: functional; conditions: ATCC 9144, 24 h
How it was run: (§1)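 Broth microdilution per CLSI M07-A9 with modifications. Inoculum about 2.5–3 x 10⁴ cells/mL in Mueller-Hinton broth, mixed 1:1 with test derivative. DMSO stocks diluted in double-distilled water, final DMSO <1%. Incubation 24 h at 37 °C (20 °C for C. glutamicum). Growth and sterility controls included; oxytetracycline reference.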

[2] = tested on: Corynebacterium glutamicum; experiment: Antibacterial activity against Corynebacterium glutamicum ATCC 13032 cultured in MHB medium assessed as no bacterial growth incubated at 20 degC for 24 hrs by microdilution susceptibility test; assay type: functional; conditions: ATCC 13032, 24 h; how it was run: as §1
Pseudomonas aeruginosa [3] = experiment: Antibacterial activity against Pseudomonas aeruginosa PA01 DSM 19880 (ATCC 15692) cultured in MHB medium assessed as no bacterial growth incubated at 37 degC for 24 hrs by microdilution susceptibility test; assay type: functional; conditions: PAO1 DSM 19880 (ATCC 15692); how it was run: as §1
[4] = Selectivity index, ratio of EC50 for hemolytic activity against human RBC to MIC for antibacterial activity against Staphylococcus aureus ATCC 9144; assay type: toxicity; conditions: human red blood cells (RBC)
How it was run: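 Selectivity index is the RBC haemolysis EC50 divided by the MIC against the E. coli or S. aureus reference strain.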

Staphylococcus aureus [5] = experiment: Antibacterial activity against multidrug-resistant Staphylococcus aureus N315 cultured in MHB medium assessed as reduction in bacterial growth incubated for 24 hrs by microdilution susceptibility test; assay type: functional; conditions: N315, 24 h
How it was run: (§2)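 Broth microdilution per CLSI M07-A9 (modified). Working solutions made from concentrated DMSO stocks kept at r.t., diluted in double-distilled water, final DMSO <1%. Inoculum 1–1.2 x 10⁶ cells/mL in Mueller-Hinton broth, mixed 1:1 with compound. 37 °C, 24 h, four parallels. Read as OD₆₀₀. Where precipitation left residual OD, the point of major OD decrease was taken as the inhibitory concentration.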

Staphylococcus aureus [6] = experiment: Antibacterial activity against multidrug-resistant Staphylococcus aureus NCTC 10442 cultured in MHB medium assessed as reduction in bacterial growth incubated for 24 hrs by microdilution susceptibility test; assay type: functional; conditions: NCTC 10442, 24 h; how it was run: as §2
Staphylococcus aureus [7] = experiment: Antibacterial activity against multidrug-resistant Staphylococcus aureus 85/2082 cultured in MHB medium assessed as reduction in bacterial growth incubated for 24 hrs by microdilution susceptibility test; assay type: functional; conditions: 85/2082, 24 h; how it was run: as §2
Staphylococcus aureus [8] = experiment: Antibacterial activity against multidrug-resistant Staphylococcus aureus IHT 99040 cultured in MHB medium assessed as reduction in bacterial growth incubated for 24 hrs by microdilution susceptibility test; assay type: functional; conditions: IHT 99040, 24 h; how it was run: as §2
Enterococcus faecium [9] = experiment: Antibacterial activity against multidrug-resistant Enterococcus faecium 50673722 cultured in BHIB medium assessed as reduction in bacterial growth incubated for 24 hrs by microdilution susceptibility test; assay type: functional; conditions: Enterococcus faecium, 50673722, 24 h
How it was run: (§3)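 Enterococci grown in Brain Heart Infusion broth, otherwise broth microdilution per CLSI M07-A9 (modified). Concentrated DMSO stocks kept at r.t. and diluted in double-distilled water, final DMSO <1%. Inoculum 1–1.2 x 10⁶ cells/mL mixed 1:1 with compound. 37 °C, 24 h, four parallels. OD₆₀₀ read-out, lowest concentration with no growth.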

Enterococcus faecium [10] = experiment: Antibacterial activity against multidrug-resistant Enterococcus faecium 50901530 cultured in BHIB medium assessed as reduction in bacterial growth incubated for 24 hrs by microdilution susceptibility test; assay type: functional; conditions: Enterococcus faecium, 50901530, 24 h; how it was run: as §3
Escherichia coli [11] = experiment: Antibacterial activity against multidrug-resistant Escherichia coli 50579417 producing oxcillinase-48 cultured in MHB medium assessed as reduction in bacterial growth incubated for 24 hrs by microdilution susceptibility test; assay type: functional; conditions: Escherichia coli, 50579417, 24 h; how it was run: as §2
Escherichia coli [12] = experiment: Antibacterial activity against multidrug-resistant Escherichia coli 50639799 producing Verona integron encoded metallo beta-lactamse-29 cultured in MHB medium assessed as reduction in bacterial growth incubated for 24 hrs by microdilution susceptibility test; assay type: functional; conditions: Escherichia coli, 50639799, 24 h; how it was run: as §2
Escherichia coli [13] = experiment: Antibacterial activity against multidrug-resistant Escherichia coli 50739822 producing New Delhi metallo-beta-lactamase-1 cultured in MHB medium assessed as reduction in bacterial growth incubated for 24 hrs by microdilution susceptibility test; assay type: functional; conditions: Escherichia coli, 50739822, 24 h; how it was run: as §2
Escherichia coli [14] = experiment: Antibacterial activity against multidrug-resistant Escherichia coli 50857972 producing imipenem-type carbapenemase-26 cultured in MHB medium assessed as reduction in bacterial growth incubated for 24 hrs by microdilution susceptibility test; assay type: functional; conditions: Escherichia coli, 50857972, 24 h; how it was run: as §2
Pseudomonas aeruginosa [15] = experiment: Antibacterial activity against multidrug-resistant Pseudomonas aeruginosa K34-7 producing Verona integron encoded metallo beta-lactamse-2 cultured in MHB medium assessed as reduction in bacterial growth incubated for 24 hrs by microdilution susceptibility test; assay type: functional; conditions: K34-7, 24 h; how it was run: as §2
Pseudomonas aeruginosa [16] = experiment: Antibacterial activity against multidrug-resistant Pseudomonas aeruginosa K34-73 producing Verona integron encoded metallo beta-lactamse-4 cultured in MHB medium assessed as reduction in bacterial growth incubated for 24 hrs by microdilution susceptibility test; assay type: functional; conditions: K34-73, 24 h; how it was run: as §2
Pseudomonas aeruginosa [17] = experiment: Antibacterial activity against multidrug-resistant Pseudomonas aeruginosa K44-24 producing imipenem-type carbapenemase-14 cultured in MHB medium assessed as reduction in bacterial growth incubated for 24 hrs by microdilution susceptibility test; assay type: functional; conditions: K44-24, 24 h; how it was run: as §2
Pseudomonas aeruginosa [18] = experiment: Antibacterial activity against multidrug-resistant Pseudomonas aeruginosa 50692172 producing New Delhi metallo-beta-lactamase-1 cultured in MHB medium assessed as reduction in bacterial growth incubated for 24 hrs by microdilution susceptibility test; assay type: functional; conditions: Pseudomonas aeruginosa, 50692172, 24 h; how it was run: as §2
Pseudomonas aeruginosa [19] = experiment: Antibacterial activity against multidrug-resistant Pseudomonas aeruginosa 50692520 producing Verona integron encoded metallo beta-lactamse cultured in MHB medium assessed as reduction in bacterial growth incubated for 24 hrs by microdilution susceptibility test; assay type: functional; conditions: Pseudomonas aeruginosa, 50692520, 24 h; how it was run: as §2
Klebsiella pneumoniae [20] = experiment: Antibacterial activity against multidrug-resistant Klebsiella pneumoniae K47-25 producing carbapenemase-2 cultured in MHB medium assessed as reduction in bacterial growth incubated for 24 hrs by microdilution susceptibility test; assay type: functional; conditions: K47-25, 24 h; how it was run: as §2
Klebsiella pneumoniae [21] = experiment: Antibacterial activity against multidrug-resistant Klebsiella pneumoniae 50625602 producing oxcillinase-245 cultured in MHB medium assessed as reduction in bacterial growth incubated for 24 hrs by microdilution susceptibility test; assay type: functional; conditions: Klebsiella pneumoniae, 50625602, 24 h; how it was run: as §2
Klebsiella pneumoniae [22] = experiment: Antibacterial activity against multidrug-resistant Klebsiella pneumoniae 50667959 producing Verona integron encoded metallo beta-lactamse-1 cultured in MHB medium assessed as reduction in bacterial growth incubated for 24 hrs by microdilution susceptibility test; assay type: functional; conditions: Klebsiella pneumoniae, 50667959, 24 h; how it was run: as §2
Acinetobacter baumannii [23] = experiment: Antibacterial activity against multidrug-resistant Acinetobacter baumannii K44-35 producing oxcillinase-23 cultured in MHB medium assessed as reduction in bacterial growth incubated for 24 hrs by microdilution susceptibility test; assay type: functional; conditions: K44-35, 24 h; how it was run: as §2
Acinetobacter baumannii [24] = experiment: Antibacterial activity against multidrug-resistant Acinetobacter baumannii K55-13 producing oxcillinase-24 cultured in MHB medium assessed as reduction in bacterial growth incubated for 24 hrs by microdilution susceptibility test; assay type: functional; conditions: K55-13, 24 h; how it was run: as §2

SMILES	MIC (Staphylococcus aureus [1])	MIC [2]	MIC (Pseudomonas aeruginosa [3])	selectivity ratio [4]	MIC (Staphylococcus aureus [5])	MIC (Staphylococcus aureus [6])	MIC (Staphylococcus aureus [7])	MIC (Staphylococcus aureus [8])	MIC (Enterococcus faecium [9])	MIC (Enterococcus faecium [10])	MIC (Escherichia coli [11])	MIC (Escherichia coli [12])	MIC (Escherichia coli [13])	MIC (Escherichia coli [14])	MIC (Pseudomonas aeruginosa [15])	MIC (Pseudomonas aeruginosa [16])	MIC (Pseudomonas aeruginosa [17])	MIC (Pseudomonas aeruginosa [18])	MIC (Pseudomonas aeruginosa [19])	MIC (Klebsiella pneumoniae [20])	further results
NCCNCC(CN)(Cc1ccccc1Br)Cc1ccccc1Br	16 µg/mL (≈ 35.1 µM)	2 µg/mL (≈ 4.39 µM)	16 µg/mL (≈ 35.1 µM)	13	8 µg/mL (≈ 17.6 µM)	16 µg/mL (≈ 35.1 µM)	8 µg/mL (≈ 17.6 µM)	8 µg/mL (≈ 17.6 µM)	16 µg/mL (≈ 35.1 µM)	16 µg/mL (≈ 35.1 µM)	16 µg/mL (≈ 35.1 µM)	16 µg/mL (≈ 35.1 µM)	16 µg/mL (≈ 35.1 µM)	16 µg/mL (≈ 35.1 µM)	32 µg/mL (≈ 70.3 µM)	32 µg/mL (≈ 70.3 µM)	32 µg/mL (≈ 70.3 µM)	32 µg/mL (≈ 70.3 µM)	16 µg/mL (≈ 35.1 µM)	16 µg/mL (≈ 35.1 µM)	MIC (Klebsiella pneumoniae [21]): 16 µg/mL (≈ 35.1 µM); MIC (Klebsiella pneumoniae [22]): 16 µg/mL (≈ 35.1 µM); MIC (Acinetobacter baumannii [23]): 16 µg/mL (≈ 35.1 µM); MIC (Acinetobacter baumannii [24]): 16 µg/mL (≈ 35.1 µM)
NCCNCC(CN)(Cc1cc(C(F)(F)F)cc(C(F)(F)F)c1)Cc1cc(C(F)(F)F)cc(C(F)(F)F)c1	4 µg/mL (≈ 7.02 µM)	1 µg/mL (≈ 1.76 µM)	4 µg/mL (≈ 7.02 µM)	6	8 µg/mL (≈ 14 µM)	8 µg/mL (≈ 14 µM)	8 µg/mL (≈ 14 µM)	8 µg/mL (≈ 14 µM)	4 µg/mL (≈ 7.02 µM)	8 µg/mL (≈ 14 µM)	8 µg/mL (≈ 14 µM)	8 µg/mL (≈ 14 µM)	8 µg/mL (≈ 14 µM)	8 µg/mL (≈ 14 µM)	32 µg/mL (≈ 56.2 µM)	32 µg/mL (≈ 56.2 µM)	32 µg/mL (≈ 56.2 µM)	16 µg/mL (≈ 28.1 µM)	32 µg/mL (≈ 56.2 µM)	16 µg/mL (≈ 28.1 µM)	MIC (Klebsiella pneumoniae [21]): 8 µg/mL (≈ 14 µM); MIC (Klebsiella pneumoniae [22]): 8 µg/mL (≈ 14 µM); MIC (Acinetobacter baumannii [23]): 8 µg/mL (≈ 14 µM); MIC (Acinetobacter baumannii [24]): 8 µg/mL (≈ 14 µM)
N#CC(Cc1cc(C(F)(F)F)cc(C(F)(F)F)c1)(Cc1cc(C(F)(F)F)cc(C(F)(F)F)c1)C(=O)NCCN	16 µg/mL (≈ 27.6 µM)	8 µg/mL (≈ 13.8 µM)	64 µg/mL (≈ 110 µM)	18	> 32 µg/mL	32 µg/mL (≈ 55.2 µM)	32 µg/mL (≈ 55.2 µM)	16 µg/mL (≈ 27.6 µM)	16 µg/mL (≈ 27.6 µM)	16 µg/mL (≈ 27.6 µM)	> 32 µg/mL	> 32 µg/mL	> 32 µg/mL	> 32 µg/mL	> 32 µg/mL	> 32 µg/mL	> 32 µg/mL	> 32 µg/mL	> 32 µg/mL	> 32 µg/mL	MIC (Klebsiella pneumoniae [21]): > 32 µg/mL; MIC (Klebsiella pneumoniae [22]): > 32 µg/mL; MIC (Acinetobacter baumannii [23]): > 32 µg/mL; MIC (Acinetobacter baumannii [24]): > 32 µg/mL
